Series [1] in a line: folding enthalpy; higher = less favourable; fluorescence melt of hairpins on a sequencing array, two-state fit. The note with it: sodium 0.088 M. In outline: (§1)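 Folding enthalpy and melting temperature were estimated with bootstrapped two-state fits and combined across four replicates by inverse-variance weighting, with fitted temperatures raised by 9.35 °C to match UV melts. The data were Cy3 fluorescence of library hairpins, with annealed Cy3 and quencher oligos, on a sequenced MiSeq flow cell in 50 mM Na-HEPES pH 8.0, 25 mM NaCl, imaged in 2.5 °C steps up to 60 °C and normalised to pre-quench Cy3 and control constructs.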

Series [2] in a line: melting temperature; fluorescence melt of hairpins on a sequencing array, two-state fit, raised by 9.35 °C to match UV melts. The note with it: sodium 0.088 M. In outline:
as §1

In the case of GGTATGCGAAAGCAGACC (((.(((....))).))), the folding enthalpy in series [1] was -35.3 kcal/mol. In addition, the Tm in series [2] was 65.1 °C.

As to GGTATTCGAAAGAACACC (((.(((....))).))), the folding enthalpy in series [1] is -29.4 kcal/mol. Besides, the Tm in series [2] is 39.3 °C.

In the case of GGTATTGGAAACGATACC (((((.(....).))))), the folding enthalpy in series [1] was -33.4 kcal/mol. The Tm in series [2] is 44.4 °C.

As for GGTCAACGAAAGTTAACC (((.(((....))).))), the folding enthalpy in series [1] was -25 kcal/mol. Also, the Tm in series [2] is 39.3 °C.

In the case of GGTCAAGGAAACTTGGCC ((.((((....)))).)), in series [1], the folding enthalpy was -38.1 kcal/mol. Moreover, the Tm in series [2] stood at 52.8 °C.

Take GGTCACACGAAAGTGACC (((..(((....)))))): the folding enthalpy in series [1] was -35.5 kcal/mol. Also, in series [2], the Tm worked out at 58.2 °C.

As for GGTCACCGAAAGGTTACC (((.(((....))).))), in series [1], the folding enthalpy is -27.2 kcal/mol. In series [2], the Tm was 50.1 °C.

On to GGTCACGAAAGTGCACC ((((((....))).))), for which the folding enthalpy in series [1] is -28.3 kcal/mol. In addition, the Tm in series [2] came out at 52.5 °C.

As for GGTCACGGAAACATGACC (((((.(....).))))), the folding enthalpy in series [1] was -28.4 kcal/mol. For the same sequence, the Tm in series [2] amounted to 44.4 °C.

For GGTCAGCGAAAGCTACC (((.(((....)))))), in series [1], the folding enthalpy is -16.7 kcal/mol. Besides, the Tm in series [2] worked out at 47.5 °C.

GGTCAGGGAAACCTGGCC ((.((((....)))).)): the folding enthalpy in series [1] was -42.2 kcal/mol. In addition, the Tm in series [2] amounted to 57.5 °C.

GGTCAGGGAAACCTGGTC (..((((....))))..): the folding enthalpy in series [1] is -15.9 kcal/mol. Further, the Tm in series [2] was found to be 35.7 °C.

With GGTCATCGAAAGATCACC (((.(((....))).))), in series [1], the folding enthalpy was -30.2 kcal/mol. In addition, the Tm in series [2] worked out at 35.7 °C.

In the case of GGTCATGGAAACGTGACC (((((.(....).))))), the folding enthalpy in series [1] is -52.9 kcal/mol. In series [2], the Tm was found to be 53.6 °C.

Turning to GGTCCACCGAAAGGTACC (((..(((....)))))), the folding enthalpy in series [1] is -11.9 kcal/mol. Further, the Tm in series [2] is 29.2 °C.

GGTCCACGAAAGTGCACC (((.(((....))).))): the folding enthalpy in series [1] was -25.9 kcal/mol. Moreover, the Tm in series [2] came to 44.5 °C.

For GGTCCAGGAAACTGAACC (((.(((....))).))), the folding enthalpy in series [1] was -34.6 kcal/mol. The Tm in series [2] was 40 °C.

For GGTCCCGAAAGGGGAACC ((((((....)))..))), in series [1], the folding enthalpy was -17.2 kcal/mol. Moreover, the Tm in series [2] was 48.5 °C.

For the sequence GGTCCCGAAAGGGGCACC ((((((....)))..))), the folding enthalpy in series [1] is -11.3 kcal/mol. Further, the Tm in series [2] was determined as 50.7 °C.

For GGTCCCGAAAGGGTTACC ((((((....)))..))), the folding enthalpy in series [1] was -15.4 kcal/mol. The Tm in series [2] turned out to be 39.6 °C.

GGTCCCGGAAACAGGACC (((((.(....).))))): the folding enthalpy in series [1] is -28.6 kcal/mol. In addition, the Tm in series [2] was 49.7 °C.

GGTCCGCCGAAAGGCACC (((..(((....)))))): in series [1], the folding enthalpy is -8.71 kcal/mol. The Tm in series [2] was 28.3 °C.

For GGTCCGCGAAAGCGTACC (((.(((....))).))), the folding enthalpy in series [1] is -27.2 kcal/mol. Also, the Tm in series [2] amounted to 54.1 °C.

As for GGTCCTCGAAAGAGAACC (((.(((....))).))), the folding enthalpy in series [1] is -32.2 kcal/mol. The Tm in series [2] is 46.8 °C.

On to GGTCCTGGAAACAAGACC ((((.((....)).)))), for which the folding enthalpy in series [1] was -32.1 kcal/mol. Moreover, the Tm in series [2] came out at 36.2 °C.

As for GGTCCTGGAAACAGAACC (((.(((....))).))), in series [1], the folding enthalpy was -29.7 kcal/mol. Further, the Tm in series [2] was determined as 38.9 °C.

In the case of GGTCCTGGAAACAGGATC (.(((((....))))).), the folding enthalpy in series [1] is -31.8 kcal/mol. Besides, the Tm in series [2] is 51 °C.

Turning to GGTCGAACGAAAGTTACC (((..(((....)))))), the folding enthalpy in series [1] was -11.7 kcal/mol. Further, the Tm in series [2] came out at 26.6 °C.

Consider GGTCGACGAAAGTCAACC (((.(((....))).))), for which, in series [1], the folding enthalpy was -32.2 kcal/mol. Also, the Tm in series [2] came to 49.9 °C.

GGTCGACGAAAGTCTACC (((.(((....))).))): the folding enthalpy in series [1] was -34.7 kcal/mol. Besides, in series [2], the Tm stood at 49.8 °C.

Regarding GGTCGAGGAAACTCGGTC (..((((....))))..), the folding enthalpy in series [1] is -16.2 kcal/mol. Moreover, the Tm in series [2] was 38.4 °C.

For the sequence GGTCGCCGAAAGGCCACC (((.(((....))).))), the folding enthalpy in series [1] was -15.7 kcal/mol. For the same sequence, the Tm in series [2] was 48.1 °C.

Turning to GGTCGCGAAAGCGCCACC ((((((....)))..))), in series [1], the folding enthalpy was -11.2 kcal/mol. Besides, the Tm in series [2] turned out to be 47.8 °C.

As for GGTCGCGAAAGCGGAACC ((((((....)))..))), the folding enthalpy in series [1] was -15.3 kcal/mol. For the same sequence, in series [2], the Tm came out at 47.8 °C.

As for GGTCGCGAAAGCGTTACC ((((((....)))..))), the folding enthalpy in series [1] is -14.6 kcal/mol. The Tm in series [2] stood at 41.4 °C.

Consider GGTCGCTCGAAAGAGACC (((..(((....)))))), for which the folding enthalpy in series [1] is -20.6 kcal/mol. Besides, in series [2], the Tm was determined as 49.1 °C.

Consider GGTCGGCCGAAAGGCACC (((..(((....)))))), for which the folding enthalpy in series [1] was -10.9 kcal/mol. In addition, the Tm in series [2] worked out at 34.7 °C.

(Values after the array DNA melting data of Ke et al. (doi:10.1101/2024.01.08.574731).)
